# According to ChEMBL document CHEMBL3044706, “Lignans and neolignans from Brassica fruticulosa: effects on seed germination and plant growth” (2003):
# Activity calls are given as the source filed them. The rule behind the calls is not given here.
# Assays:
# [1] = tested on: Lactuca sativa; assay: Effect on root elongation in Lactuca sativa (lettuce) at 10^-4 to 10^-9 M after 5 days relative to control; assay type: functional, organism-based
# Summary of the method: (§1)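 Lettuce seeds, 25 per 50 mm Petri dish on one Whatman No. 1 filter paper, with 2.5 mL test solution in 10 mM MES pH 6 (10^-4 M, diluted to 10^-9 M). Dishes were Parafilm-sealed and kept at 25 °C in the dark. Germination was scored daily for 5 days, then root/shoot lengths were measured on plants frozen at -20 °C. Four replicates, expressed as % difference from parallel control, with Student's t-test.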
# [2] = tested on: Lactuca sativa; assay: Stimulation of shoot elongation in Lactuca sativa (lettuce) at 10^-4 to 10^-9 M after 5 days relative to control; assay type: functional, organism-based; summary of the method: as §1
# [3] = tested on: Lactuca sativa; assay: Inhibition of seed germination in Lactuca sativa (lettuce) at 10^-4 to 10^-9 M after 5 days relative to control; assay type: functional; summary of the method: as §1
# [4] = tested on: Allium cepa; assay: Effect on seed germination in Allium cepa (onion) at 10^-4 to 10^-9 M after 7 days relative to control; assay type: functional, organism-based
# Summary of the method: (§2)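 Seeds (cress 3 days, tomato 5 days, onion 7 days), 25 per 90 mm Petri dish on one Whatman No. 1 filter paper, with 5 mL test solution in 10 mM MES pH 6 (10^-4 M, diluted to 10^-9 M). Dishes were sealed and kept at 25 °C in the dark. Germination was scored daily, then root/shoot lengths were taken after freezing at -20 °C. Four replicates, expressed as % difference from control, with t-test.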
# [5] = tested on: Solanum lycopersicum; assay: Effect on seed germination in Solanum lycopersicum (tomato) at 10^-4 to 10^-9 M after 5 days relative to control; assay type: functional, organism-based; summary of the method: as §2
# [6] = tested on: Lactuca sativa; assay: Inhibition of shoot elongation in Lactuca sativa (lettuce) at 10^-4 to 10^-9 M after 5 days relative to control; assay type: functional, organism-based; summary of the method: as §1
# [7] = tested on: Allium cepa; assay: Stimulation of root elongation in Allium cepa (onion) at 10^-4 to 10^-9 M after 7 days relative to control; assay type: functional, organism-based; summary of the method: as §2
# [8] = tested on: Solanum lycopersicum; assay: Effect on root elongation in Solanum lycopersicum (tomato) at 10^-4 to 10^-9 M after 5 days relative to control; assay type: functional, organism-based; summary of the method: as §2
# [9] = tested on: Allium cepa; assay: Stimulation of shoot elongation in Allium cepa (onion) at 10^-4 to 10^-9 M after 7 days relative to control; assay type: functional, organism-based; summary of the method: as §2
# [10] = tested on: Solanum lycopersicum; assay: Stimulation of shoot elongation in Solanum lycopersicum (tomato) at 10^-4 to 10^-9 M after 5 days relative to control; assay type: functional, organism-based; summary of the method: as §2
# [11] = tested on: Solanum lycopersicum; assay: Inhibition of shoot elongation in Solanum lycopersicum (tomato) at 10^-4 to 10^-9 M after 5 days relative to control; assay type: functional, organism-based; summary of the method: as §2
# [12] = tested on: Allium cepa; assay: Inhibition of shoot elongation in Allium cepa (onion) at 10^-4 to 10^-9 M after 7 days relative to control; assay type: functional, organism-based; summary of the method: as §2
# [13] = tested on: Lepidium sativum; assay: Inhibition of shoot elongation in Lepidium sativum at 10^-4 to 10^-9 M after 3 days relative to control; assay type: functional; summary of the method: as §2
# [14] = tested on: Lepidium sativum; assay: Effect on seed germination in Lepidium sativum at 10^-4 to 10^-9 M after 3 days relative to control; assay type: functional, organism-based; summary of the method: as §2
# [15] = tested on: Lepidium sativum; assay: Effect on root elongation in Lepidium sativum at 10^-4 to 10^-9 M after 3 days relative to control; assay type: functional, organism-based; summary of the method: as §2
# [16] = tested on: Lactuca sativa; assay: Inhibition of seed germination in Lactuca sativa (lettuce) at 10^-9 M after 5 days relative to control; assay type: functional; settings: 120 h; summary of the method: as §1
SMILES,Activity [1],Activity [2],inhibition [3],Activity [4],Activity [5],inhibition [6],Activity [7],Activity [8],Activity [9],Activity [10],inhibition [11],inhibition [12],inhibition (INH) [13] [%],Activity [14],Activity [15],inhibition at 0.001 µM [16] [%],inhibition (INH) [3] [%]
O=C(O)CNCP(=O)(O)O,inactive,Active,Active,–,–,–,–,–,–,–,–,–,–,–,–,–,–
COc1cc([C@H](O)[C@@H](CO)Oc2c(OC)cc([C@@H]3Oc4c(OC)cc(/C=C/CO)cc4[C@H]3CO)cc2OC)ccc1O,inactive,Active,Active,inactive,inactive,Active,Active,inactive,Active,Active,Active,Active,–,–,–,–,–
COc1cc(/C=C/C(=O)O)ccc1Oc1ccc(/C=C/C(=O)O)cc1OC,inactive,Active,–,inactive,inactive,Active,Active,inactive,Active,Active,Active,Active,–,–,–,–,–
COc1cc(C[C@H]2CO[C@H](c3ccc(O)c(OC)c3)[C@H]2CO)ccc1O (racemic) [LARICIRESINOL],inactive,Active,Active,inactive,inactive,Active,Active,inactive,Active,Active,Active,Active,30,inactive,inactive,75,–
COc1cc(C[C@H]2CO[C@H](c3ccc(O[C@@H](CO)[C@@H](O)c4ccc(O)c(OC)c4)c(OC)c3)[C@H]2CO)ccc1O,inactive,Active,Active,inactive,inactive,Active,Active,inactive,Active,Active,Active,Active,–,–,–,–,–
COc1cc([C@@H](O)[C@@H](CO)Oc2c(OC)cc(/C=C/CO)cc2OC)ccc1O,inactive,Active,–,inactive,inactive,Active,Active,inactive,Active,Active,Active,Active,–,–,–,–,–
COc1cc(C[C@@H](CO)[C@H](CO)Cc2ccc(O)c(OC)c2)ccc1O [(+)-SECOISOLARICIRESINOL],inactive,Active,Active,inactive,inactive,Active,Active,inactive,Active,Active,Active,Active,–,–,–,50,–
COc1cc([C@@H]2c3cc(O)c(OC)cc3C[C@H](CO)[C@H]2CO)ccc1O [(-)-ISOLARICIRESINOL],inactive,Active,Active,inactive,inactive,Active,inactive,inactive,Active,Active,Active,Active,30,inactive,inactive,50,–
CCC(CC)Nc1c([N+](=O)[O-])cc(C)c(C)c1[N+](=O)[O-],inactive,Active,Active,–,–,–,–,–,–,–,–,–,–,–,–,–,–
COc1cc([C@@H]2OC[C@H]3[C@@H]2CO[C@H]3c2ccc(O)c(OC)c2)ccc1O,inactive,Active,–,inactive,inactive,Active,Active,inactive,Active,Active,Active,Active,–,–,–,–,–
COc1cc([C@H](O)[C@H](CO)Oc2c(OC)cc([C@@H]3OC[C@@H]4[C@H]3CO[C@H]4c3cc(OC)c(O[C@@H](CO)[C@@H](O)c4ccc(O)c(OC)c4)c(OC)c3)cc2OC)ccc1O,inactive,Active,Active,inactive,inactive,Active,Active,inactive,Active,Active,Active,Active,–,–,–,–,–
COc1cc([C@@H](O)[C@H]2CO[C@H](c3ccc(O)c(OC)c3)[C@H]2CO)ccc1O,inactive,Active,–,inactive,inactive,Active,Active,inactive,Active,Active,Active,Active,–,–,–,–,–
COc1cc([C@H](O)[C@@H](CO)Oc2ccc(/C=C/CO)cc2OC)ccc1O (racemic),inactive,Active,Active,inactive,inactive,Active,Active,inactive,Active,Active,Active,Active,–,–,–,–,–
COc1cc([C@@H]2Oc3c(OC)cc(/C=C/CO)cc3[C@H]2CO)ccc1O [DEHYDROCONIFERYL ALCOHOL],inactive,Active,–,inactive,inactive,Active,Active,inactive,Active,Active,Active,Active,30,inactive,inactive,–,70
